# Screening results (PubChem)
# This is a sample that favours compounds with a hit; in the whole collection about 2.3% have one here.
# DNA FID counter – displaces DNA intercalator in HCV helicase counter-screen | DNA fluorescent intercalator displacement, fluorescence | inhibition, % at 7.9 µM | 290,000 compounds, 0.17% hits; in the data active means inhibition above about 37%;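 further: 0% = vehicle and 100% = reference compound; higher means more ethidium bromide displaced from hairpin DNA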
# TRPC6 activator – activators of mouse TRPC6 channel; Q61143; 310,000 compounds, 0.13% hits; HEK293-TRPC6 membrane potential dye fluorescence; active compounds read high; AID 2550; B-score at 10 µM;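 active means B-score of the integrated fluorescence ratio above library mean plus 3 SD, and starting fluorescence ratio within library mean plus 5 SD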;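 further: higher score means more depolarization so channel activation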
# TRPC4 inh – inhibitors of mouse TRPC4 channel; Q9QUQ5; HEK293 TRPC4beta/mu-opioid, DAMGO-evoked Fluo4 calcium flux; active compounds read low; B-score at 10 µM; 300,000 compounds, 0.39% hits;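 active means B-score over 3 SD under the library average, no early fluorescence shift, positive overall ratio signal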
#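 System: stable TRPC4beta/mu-opioid receptor HEK293 cells; Dosing: single-point compound dosing; Measured by: Fluo4 Ca2+ flux fluorescence; Read-out basis: per-well B score of integrated baseline-normalized Fluo4 ratio.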
# TRPC6 inh – inhibitors of mouse TRPC6 channel; AID 2553; B-score at 10 µM; 310,000 compounds, 1.1% hits; Q61143; HEK293-TRPC6, membrane potential dye, ACh-evoked depolarization; active compounds read low;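 active means B-score under library mean minus 3 SD, initial fluorescence not abnormally high, positive integrated signal ratio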;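 further: B-score derived from integrated fluorescence ratio over the kinetic read; more negative B-score means stronger inhibition of depolarization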
# TRPC4 PAM – allosterically enhances the mouse TRPC4 cation channel; B-score at 10 µM; Q9QUQ5; HEK293 TRPC4beta/mu-opioid, DAMGO EC20, Fluo-4 Ca2+ flux; active compounds read high; 310,000 compounds, 0.42% hits; AID 2227;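 active means B-score of calcium response area above 5 SD of library B-scores, with initial fluorescence ratio within 5 SD of library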;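 further: B-score of integrated fluorescence ratio over time as area under calcium response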
# TRPC4 agonist – TRPC4 (mouse) channel activation; HEK293 TRPC4beta/mu-opioid, Fluo4 calcium fluorescence; active compounds read high; 310,000 compounds, 0.49% hits; AID 2237; Q9QUQ5; B-score at 10 µM;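 active means B-score above 5 SD of library B-scores, and initial fluorescence ratio not above library mean plus 5 SD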;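 further: positive B-score marks a calcium rise read as TRPC4 activation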
#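 Material: HEK293 stable line with TRPC4beta plus mu-opioid receptor; technique: Fluo4 calcium-sensitive dye fluorescence, kinetic, 1 Hz baseline; timing: Fluo4 dye loading 45 min at room temperature, 110 s recording; controls: assay buffer as low control, maximal DAMGO as high control; read-out: integrated baseline-normalised fluorescence ratio, converted to per-well B score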
# Active calls of the source: *; i = inactive; . = not tested or not shown.
SMILES,DNA FID counter,TRPC6 activator,TRPC4 inh,TRPC6 inh,TRPC4 PAM,TRPC4 agonist
Cc1c(C(=O)NC(=S)Nc2ccccc2N2CCCC2)cccc1[N+](=O)[O-],-9,i,i,i,13*,i
Cc1cccc(N(Cc2ccccc2)C(=O)CSC(C)C(=O)Nc2cc(C)on2)c1 (configuration not stated),.,i,-6*,i,i,i
O=S1(=O)N=C(c2ccccc2)c2ccccc21,.,i,i,i,i,i
CCOC(=O)N1CCN(C(=O)CCN2C(=O)/C(=C\c3ccccc3OC)SC2=S)CC1,-5,i,i,i,i,i
Nc1ncnc(Nc2ccc(F)cc2)n1,0,i,i,i,i,i
COc1ccc(OCC(=O)Nc2ccccc2N2CCCCC2)cc1,-28,i,i,i,i,i
Cc1cc(C)c(C)c(S(=O)(=O)N2CCC(C(=O)Nc3ccncc3)CC2)c1C,2,i,i,i,i,i
Cc1ccc(-c2nc3c(Cl)cc(Cl)cc3c(=O)n2O)cc1,-10,i,i,i,i,112*
Cc1cccc(Nc2nc(N)c([N+](=O)[O-])c(NCc3ccco3)n2)c1,3,i,i,i,10*,i
CCN(CC)CCn1c(NS(=O)(=O)c2ccc(Cl)cc2)nc2ccccc21,-4,i,i,i,i,65*
CCN(CC(=O)NCc1ccccn1)S(=O)(=O)c1cc(Cl)ccc1Cl,.,i,i,i,i,i
Clc1cccc(Cl)c1C1Nc2cccc3cccc(c23)N1,-13,i,i,-5.5*,i,i
CCN1CCN(c2ccc(S(=O)(=O)N3CCCCC3)cc2NC(=O)Cc2ccccc2)CC1,.,i,i,i,i,i
Cc1cccc(C(=O)NCC(c2ccco2)N(C)C)c1 (configuration not stated),3,i,i,i,i,i
Cc1ccc(NC(=O)Nc2ccc(C(=O)N3CCOCC3)cc2)cc1,-8,i,i,i,i,i
COc1cc(S(=O)(=O)N2CCN(Cc3ccccc3)CC2)ccc1Br,-9,i,i,i,10*,i
COc1ccc(C(CNC(=O)COc2ccccc2OC)N(C)C)cc1OC (configuration not stated),1,i,i,i,i,137*
CCOC(=O)C1CCN(c2nc3ccccc3nc2C(C#N)C(=O)OCCOC)CC1 (configuration not stated),-3,i,-7*,i,i,i
Cc1cc(C=O)c(C)n1-c1ccc(NC2CCCC2)c([N+](=O)[O-])c1,.,i,i,i,13*,i
COc1ccc(C(=O)NCC(c2ccco2)N2CCc3ccccc32)c(OC)c1 (configuration not stated),.,i,i,i,10*,i
CCCN(CCC(=O)Nc1ccccc1F)CC1CC1,-2,i,i,i,i,i
Cc1ccsc1/C=N/Nc1ncc(Cl)cc1Cl,-3,i,i,i,10*,i
CCOC(=O)C1CCCN(Cc2ccc(O)c(OC)c2)C1 (configuration not stated),-6,i,i,i,i,i
CN(C)C(CNC(=O)c1cnc(Cl)c(Cl)c1)c1ccccc1 (configuration not stated),10,i,i,i,i,223*
COc1ccc(C(OCC(O)CNCCc2ccccc2)c2ccc(OC)cc2)cc1 (configuration not stated),41*,i,i,i,i,i
SMILES,DNA FID counter,TRPC6 activator,TRPC4 inh,TRPC6 inh,TRPC4 PAM,TRPC4 agonist
Cc1cc(C=O)c(C)n1-c1ccc(Oc2ccc([N+](=O)[O-])cn2)cc1,-10,i,i,i,i,i
CCN1CCN(c2cc(C)c3cc(NC(=O)c4ccc(OC)c(OC)c4)ccc3n2)CC1,3,i,i,i,i,i
Clc1ccc(-c2c[n+](Cc3cccc(Cl)c3)c3n2CCC3)cc1,18,i,-6*,i,i,i
CC(C)C(NC(=O)c1ccccc1)C(=O)NCC(c1ccccc1)N(C)C (configuration not stated),0,i,i,i,i,i
Cc1ccc(-c2n[nH]c(=S)n2-c2ccccc2)cc1,-9,i,i,i,i,i
O=C(CSc1c2c(nc3cc(Cl)ccc13)CCCC2)NCCCN1CCOCC1,14,i,i,i,i,i
Cc1ccn(CCNC(=O)C2CCC(=O)N(CCc3ccc(Cl)cc3)C2)n1 (configuration not stated),-12,i,i,i,i,i
CN(C)C(CNC(=O)c1ccc(NC(=O)c2cccs2)cc1)c1ccccc1 (configuration not stated),6,i,i,i,i,i
Cc1ccc(C)c2[nH]c(=O)c(C(c3nnnn3C3CCCC3)N3CCOCC3)cc12 (configuration not stated),-6,i,i,i,23*,i
Cc1ccc(N2CCN(C(=S)c3ccc(-c4cccc([N+](=O)[O-])c4)o3)CC2)cc1,3,i,i,i,i,i
CC1CC(=O)c2c(cc3c(-c4c(O)cc(O)c5c(O)c6c(cc45)OC(C)CC6=O)c(O)cc(O)c3c2O)O1 (configuration not stated),28,43*,i,i,i,i
CCC(C)c1ccc(NC(=O)c2ccco2)cc1 (configuration not stated),-14,i,i,i,i,i
C=CCN1C(=O)N(c2ccc(F)cc2)C(=O)C1CC(=O)Nc1ccc(Cl)cc1 (configuration not stated),-3,i,i,i,i,i
Nc1c2c(nc3ccc(Br)cc13)N(C1CCCCC1)CC2,4,18*,i,-7.4*,i,i
CC(C)Cc1cc(C(=O)Nc2cc(C(F)(F)F)ccc2Cl)no1,4,i,i,i,10*,i
CC(=O)c1ccc(N2CCN(C(=O)c3cc4c(s3)CCCC4)CC2)cc1,-36,i,i,i,10*,i
C=CC(=O)N(CCC)C(c1ccccc1)c1ccccc1OC (configuration not stated),.,i,i,i,i,i
Cc1[nH]c(=S)c(C#N)c(C)c1CC(=O)c1ccc(Br)cc1,-8,i,i,i,i,i
